According to the EternaBench riboswitch data:

Test system: MS2 coat protein
Test: apparent Kd, MS2 coat protein; higher = weaker binding; RNA-MaP array; FMN 200 µM where present
Outline: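 Each design was made on Illumina sequencing-chip clusters by stalled E. coli RNA polymerase and titrated with SNAP-549-labelled MS2 coat protein from 0.7 or 1.5 nM, doubling to 3 µM, in the absence and then the presence of constant ligand. The buffer was 100 mM Tris-HCl pH 7.5, 80 mM KCl, 4 mM MgCl2, BSA, DTT, yeast tRNA and Tween-20. The apparent Kd is the median of filtered per-cluster fits of binding curves, with green signal normalised to red-channel RNA signal and control-cluster median Fmax.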

[1] = designed as: ON switch for flavin mononucleotide, no ligand
[2] = ligand present: flavin mononucleotide, designed as: ON switch for flavin mononucleotide
[3] = designed as: OFF switch for flavin mononucleotide, no ligand
[4] = ligand present: flavin mononucleotide, designed as: OFF switch for flavin mononucleotide

UUGAGGCACCAGAAGGACAUGAGGAUCACCCAUGUAGGAUAUGGGCAAGCCGACGUGCGCAGAUUGCUUAGUUGGGUAUCUUCU
apparent Kd [1]: 43.2 nM | apparent Kd [2]: 10.4 nM

UUGAUGUCAGGAUAUGCUUAAUAUAUUUUAUUAUAAUAUAUACAUGAGGAUCACCCAUGUAGAAGGGACAUUGU
apparent Kd [3]: 28.7 nM | apparent Kd [4]: 23.8 nM

UUGCCUCAGAACAUGAGGAUCACCCAUGUGCUGCGGGCAUCGUAGGAUAUGAUGGUAUGAUACCAUCAGAAGGAUGAUGGUACC
apparent Kd [1]: 6.18 nM | apparent Kd [2]: 5.77 nM

UUGCUCAAUUGGGCAGGAACCUCACAUGAGGAUCACCCAUGUCAGGAUAUCCUAGUUUGGACGUAGGAGAAGGGACAGAGUAUC
apparent Kd [3]: 157 nM | apparent Kd [4]: 152 nM

UUGGACCUAGGAUAUACAUGAGGAUCACCCAUGUUGGCGCACGCCCACCUGGGCCCGAGUAGAAGGAGGAAUGU
apparent Kd [3]: 18.9 nM | apparent Kd [4]: 20.3 nM

UUGGACGUCGUACGAUAUGUAGGAUAUUCCUACAUGAGGAUCACCCAUGUUGACAUGGAAGAAGGACAGAAGGACGAUGUCCAU
apparent Kd [1]: 151 nM | apparent Kd [2]: 5.61 nM

UUGGACGUCGUAGGAUAUGCAGGAUAUUCCUACAUGAGGAUCACCCAUGUUGACAUGGAAGAAGGACAGAAGGACGAUGUCCAU
apparent Kd [1]: 11 nM | apparent Kd [2]: 5.38 nM

UUGGACGUCGUAGGAUAUGUAGCAUAUUCCUACAUGAGGAUCACCCAUGUUGACAUGGAAGAAGGACAGAAGGACGAUGUCCAU
apparent Kd [1]: 5.61 nM | apparent Kd [2]: 5.36 nM

UUGGACGUCGUAGGAUAUGUAGGAGAUUCCUACAUGAGGAUCACCCAUGUUGACAUGGAAGAAGGACAGAAGGACGAUGUCCAU
apparent Kd [1]: 328 nM | apparent Kd [2]: 20.4 nM

UUGGACGUCGUAGGAUAUGUAGGAUAUUCCUACAUGAGGAUCACCCAUGUUGACAUGCAAGAAGGACAGAAGGACGAUGUCCAU
apparent Kd [1]: 240 nM | apparent Kd [2]: 6.54 nM

UUGGACGUCGUAGGAUAUGUAGGAUAUUCCUACAUGAGGAUCACCCAUGUUGACAUGGAAGAAGGACAGAAGGACGAUAUCCAU
apparent Kd [1]: 289 nM | apparent Kd [2]: 5.01 nM

UUGGACGUCGUAGGAUAUGUAGGAUAUUCCUACAUGAGGAUCACCCAUGUUGACAUGGAAGAAGGACAGAAGGAUGAUGUCCAU
apparent Kd [1]: 414 nM | apparent Kd [2]: 5.34 nM

UUGGACGUCGUAGGAUAUGUAGGAUAUUCCUACAUGAGGAUCACCCAUGUUGACCUGGAAGAAGGACAGAAGGACGAUGUCCAU
apparent Kd [1]: 64.2 nM | apparent Kd [2]: 4.64 nM

UUGGACGUCGUAGGAUAUGUAGGAUAUUCCUACAUGAGGAUCACCCAUGUUGACGUGGAAGAAGGACAGAAGGACGAUGUCCAU
apparent Kd [1]: 55.3 nM | apparent Kd [2]: 4.63 nM

UUGGACGUCGUAGGCUAUGUAGGAUAUUCCUACAUGAGGAUCACCCAUGUUGACAUGGAAGAAGGACAGAAGGACGAUGUCCAU
apparent Kd [1]: 173 nM | apparent Kd [2]: 4.35 nM

UUGGACGUCGUUGGAUAUGUAGGAUAUUCCUACAUGAGGAUCACCCAUGUUGACAUGGAAGAAGGACAGAAGGACGAUGUCCAU
apparent Kd [1]: 196 nM | apparent Kd [2]: 6.05 nM

UUGGACUUCGUAGGAUAUGUAGGAUAUUCCUACAUGAGGAUCACCCAUGUUGACAUGGAAGAAGGACAGAAGGACGAUGUCCAU
apparent Kd [1]: 257 nM | apparent Kd [2]: 4.12 nM

UUGGCGACGUAGAAGGGUGACAUGAGGAUCACCCAUGUGCCGAUAUGUCUCGAGAUAUGUCGGCCACAGGAUAUACGUGCCAUC
apparent Kd [1]: 61.7 nM | apparent Kd [2]: 38.5 nM

UUGGGACAUGAGGAUCACCCAUGUCAGGAUAUCCCGGCCCGCCCGUGAGGGCGGGCCGGGAGAAGGGACCUUUG
apparent Kd [3]: 41 nM | apparent Kd [4]: 42.9 nM

UUGUGCAAAGGAUAUACGUCCGACCUCGUGGAACUGAGAAUACAUGAGGAUCACCCAUGUAGAAGGUUGCCGAG
apparent Kd [3]: 11.7 nM | apparent Kd [4]: 15.1 nM

UUGUUACAUGAGGAUCACCCAUGUGAGGAUAUGAGUCAGUCACGGUGACGUGGCUGACUCAGAAGGCACUAUGG
apparent Kd [3]: 300 nM | apparent Kd [4]: 149 nM

UUGUUAGGGAGAGGAUAUUGACAUGAGGAUCACCCAUGUAUUUGGGAGUGUUUACUGAAUUCUUACGAGAAGGCUUACGAAAUC
apparent Kd [3]: 264 nM | apparent Kd [4]: 186 nM

UUGUUAUAUGUAGGAUAUGCAUAUUGUUAUUAUGCAGAAGGACAUGAGGAUCACCCAUGUAUAUUAUUAUUAUAUAUUAUAUAU
apparent Kd [3]: 32 nM | apparent Kd [4]: 64.7 nM
